For data set [1], the system named is Mus musculus. Nature of the data set: Antinociceptive activity in Swiss mouse assessed as inhibition of acetic acid-induced writhing at 5 mg/kg, ip administered 30 mins prior to acetic acid challenge. The data set is classed as functional, organism-based. The arrangement: dose 5 mg/kg.
Data set [2] has as its system Mus musculus. The experiment in a line: Hepatotoxicity in Swiss mouse assessed as change in plasma ALT level at 2.5 mg/kg, po for 7 days measured over 7 days relative to vehicle-treated control. Particulars: in vivo, 168 h. Type of data set: toxicity, organism-based. The arrangement: dose 2.5 mg/kg, route oral. The essentials:
(§1)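 Mice dosed po daily for 7 days: vehicle (2% DMSO/saline or Tris/HCl pH 8.0), 10 mg/kg, or indomethacin 2.5 mg/kg. Heparinized blood is drawn under terminal anesthesia, and plasma AST and ALT are measured with a diagnostic kit. n = 8.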

Data set [3] concerns Mus musculus. Nature of the data set: Antihyperalgesic activity in carrageenan-induced mechanical hyperalgesia Swiss mouse model assessed as paw withdrawal latency at 5 mg/kg, ip administered 40 mins prior to challenge by electronic pressure-meter test. The data set is classed as functional, organism-based. The arrangement: dose 5 mg/kg. The essentials:
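Male Swiss mice dosed po (1–10 mg/kg, 2% DMSO in saline) 30 min before intraplantar carrageenin (100 μg/paw). Control indomethacin 5 mg/kg ip given 40 min before. Electronic pressure-meter readings at 1, 3 and 5 h, mean of three. Δ withdrawal threshold (g) is the post-stimulus reading minus zero-time. n = 5.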

Data set [4] has as its system Mus musculus. Nature of the data set: Antinociceptive activity in Swiss mouse assessed as inhibition of PBQ-induced writhing at 5 mg/kg, ip administered 30 mins prior to PBQ challenge. The data set is classed as functional, organism-based. On the set-up: dose 5 mg/kg. In general terms: An intraperitoneal irritant provokes the stretching counted in writhing tests.
In data set [5] the test system is Mus musculus. The experiment in a line: Hepatotoxicity in Swiss mouse assessed as change in plasma AST level at 2.5 mg/kg, po for 7 days measured over 7 days relative to vehicle-treated control. On the set-up: dose 2.5 mg/kg, route oral. Particulars: in vivo, 168 h. Type of data set: toxicity, organism-based. An outline of the steps:
as §1

For data set [6], the system named is Mus musculus. Nature of the data set: Gastrointestinal toxicity in Swiss mouse assessed as increase in stomach MPO activity at 2.5 mg/kg, po for 7 days measured over 7 days relative to vehicle-treated control. Type of data set: organism-based. The arrangement: dose 2.5 mg/kg, route oral. Particulars: in vivo, 168 h. An outline of the steps:
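Mice dosed po daily for 7 days: vehicle (2% DMSO/saline or Tris/HCl pH 8.0), 10 mg/kg, or indomethacin 2.5 mg/kg. Stomach is homogenized in 50 mM phosphate buffer pH 6.0 with 0.5% HTAB. Supernatant is reacted with o-dianisidine/H2O2 and read at 450 nm. Results expressed as neutrophils ×10^4/mg tissue from a neutrophil standard curve. n = 8.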

Activity calls are given as the source filed them.

With `COc1ccc2c(c1)c(CC(=O)O)c(C)n2C(=O)c1ccc(Cl)cc1` [INDOMETHACIN], the inhibition result in data set [1] and in data set [4] was “Active” each time. The Activity result in data set [2], in data set [5] and in data set [6] was “Toxic” each time. In addition, the result in data set [3] was Active.
